ChEMBL document CHEMBL1155425, “Synthesis and antitumor activity of 1-mesityl-3-(2-naphthoylmethano)-1H-imidazolium bromide” (Bioorg Med Chem Lett, 2010)

Tests used:
[1] = Selectivity ratio of IC50 for human A549 cells to IC50 for human Hep2 cells; format: functional
K562 [2] = experiment: Cell cycle arrest in human K562 cells assessed as accumulation at S phase at 10 ug/ml after 24 hrs by flow cytometry; format: functional
Outline: (§1)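 K562 cells, synchronized, treated 24 h. Trypsinized, washed in PBS, fixed overnight in ice-cold 70% EtOH. Treated with RNase A 100 µg/mL at 37 °C for 30 min, then stained with propidium iodide (final 50 µg/mL). 20,000 cells analyzed by flow cytometry for DNA content; phase percentages representative of three independent experiments.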

EJ = experiment: Cytotoxicity in human EJ cells after 48 hrs by MTT assay; format: functional, cell-based
Outline: (§2)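 Cells grown at 37 °C, 5% CO₂, in RPMI 1640 with 10% fetal serum. Exposed 48 h to compound at 0.1–100 µg/mL. Viability by MTT, absorbance at 570 nm. IC50 is the concentration giving 50% reduction in absorbance versus untreated cells; triplicate tests.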

A549 [3] = experiment: Cytotoxicity in human A549 cells after 48 hrs by MTT assay; format: functional, cell-based; settings: A549, 48 h; outline: as §2
K562 [4] = experiment: Cell cycle arrest in human K562 cells assessed as accumulation at S phase at 2 ug/ml after 24 hrs by flow cytometry; format: functional; outline: as §1
HEp-2 = experiment: Cytotoxicity in human Hep2 cells after 48 hrs by MTT assay; format: functional, cell-based; settings: HEp-2, 48 h; outline: as §2
K562 [5] = experiment: Induction of apoptosis in human K562 cells at 2 ug/ml after 24 hrs by Annexin-V-FITC/PI double labelled cytometry; format: functional
Outline: (§3)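 K562 cells (1 × 10⁶/mL) treated 24 h, then resuspended in binding buffer. Stained with Annexin V-FITC and PI for 15 min at room temperature in the dark, diluted in binding buffer, analyzed by flow cytometry. Apoptosis rate given as mean ± S.D. of at least three independent experiments.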

HepG2 = experiment: Cytotoxicity in human HepG2 cells after 48 hrs by MTT assay; format: functional, cell-based; settings: HepG2, 48 h; outline: as §2
K562 [6] = experiment: Cell cycle arrest in human K562 cells assessed as accumulation at G2/M phase at 2 ug/ml after 24 hrs by flow cytometry; format: functional; outline: as §1
[7] = Selectivity ratio of IC50 for human A549 cells to IC50 for human Raji cells; format: functional
K562 [8] = experiment: Cell cycle arrest in human K562 cells assessed as accumulation at G1 phase at 10 ug/ml after 24 hrs by flow cytometry; format: functional; outline: as §1
K562 [9] = experiment: Cell cycle arrest in human K562 cells assessed as accumulation at G2/M phase at 10 ug/ml after 24 hrs by flow cytometry; format: functional; outline: as §1
Mus musculus = experiment: Acute toxicity in human A549 cells xenografted mouse at 10 to 80 mg/kg; format: organism-based; design: dose 10-80 mg/kg; settings: in vivo
K562 [10] = experiment: Cytotoxicity in human K562 cells after 48 hrs by MTT assay; format: functional, cell-based; settings: K562, 48 h; outline: as §2
SMMC-7721 = experiment: Cytotoxicity in human SMMC7721 cells after 48 hrs by MTT assay; format: functional, cell-based; settings: SMMC-7721, 48 h; outline: as §2
A549 [11] = experiment: Antitumor activity against human A549 cells xenografted in nude mouse assessed as increase in tumor volume at 4 mg/kg, ip administered every 2 days for 19 days measured on day 19 postimplantation relative to tumor volume on day of implantation; format: functional; settings: route intraperitoneal
Outline: (§4)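 Nude mice implanted s.c. in right flank with A549 cells (2 × 10⁷ cells/mL) on day 0. Treatment began at mean tumor ~100 mm³ (day 1). Compound in 0.5% CMC-Na given ip every 2 days for 19 days, 0.2 mL per 20 g body weight; cisplatin 1 mg/kg as reference. Caliper volume (W² × L)/2, expressed as RTV = TVn/TV₁.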

Raji = experiment: Cytotoxicity in human Raji cells after 48 hrs by MTT assay; format: functional, cell-based; outline: as §2
K562 [12] = experiment: Cell cycle arrest in human K562 cells assessed as accumulation at G1 phase at 2 ug/ml after 24 hrs by flow cytometry; format: functional; outline: as §1
K562 [13] = experiment: Induction of apoptosis in human K562 cells at 10 ug/ml after 24 hrs by Annexin-V-FITC/PI double labelled cytometry; format: functional; outline: as §3
A549 [14] = experiment: Antitumor activity against human A549 cells xenografted in nude mouse assessed as increase in tumor volume at 8 mg/kg, ip administered every 2 days for 19 days measured on day 19 postimplantation relative to tumor volume on day of implantation; format: functional; settings: route intraperitoneal; outline: as §4

For `Cc1cc(C)c(-n2cc[n+](CC(=O)c3ccc4ccccc4c3)c2)c(C)c1.[Br-]`, the “Ratio IC50” value [1] was 8, the Activity (K562 [2]) was 26% and the IC50 (EJ) was 1.2 µg/mL. It also gave an IC50 (A549 [3]) of 5 µg/mL, an Activity (K562 [4]) of 45% and an IC50 (HEp-2) of 0.3 µg/mL. For the same compound, the Activity (K562 [5]) was 8.1%, the IC50 (HepG2) was 2.2 µg/mL and the Activity (K562 [6]) was 16%. The “Ratio IC50” value [7] was 8, the Activity (K562 [8]) was 56% and the Activity (K562 [9]) was 19%. For the same compound, the Activity (Mus musculus) was “Non-toxic”, the IC50 (K562 [10]) was 1.7 µg/mL and the IC50 (SMMC-7721) was 1.8 µg/mL. For the same compound, the “fold change (FC)” value (A549 [11]) was 5.3, the IC50 (Raji) was 0.7 µg/mL and the Activity (K562 [12]) was 40%. For the same compound, the Activity (K562 [13]) was 15.5% and the “fold change (FC)” value (A549 [14]) was 3.1.
